The text below walks through data of the EternaBench riboswitch data.

For the series, the system named is MS2 coat protein. Briefly: apparent Kd, MS2 coat protein; higher = weaker binding; RNA-MaP array; FMN 200 µM where present. An outline of the steps:
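Green signal from SNAP-549-labelled MS2 coat protein was normalised to red-channel RNA signal and to the median Fmax of control clusters. The protein was titrated from 0.7 or 1.5 nM, doubling to 3 µM, without and then with constant ligand, over designs transcribed by stalled E. coli RNA polymerase on Illumina sequencing-chip clusters, in 100 mM Tris-HCl pH 7.5, 80 mM KCl, 4 mM MgCl2, BSA, DTT, yeast tRNA and Tween-20. The apparent Kd is the median of filtered per-cluster binding-curve fits.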

Setting [1] is: designed as: OFF switch for flavin mononucleotide, no ligand.
The mark [2] stands for this setting: ligand present: flavin mononucleotide, designed as: OFF switch for flavin mononucleotide.
The mark [3] stands for this setting: designed as: ON switch for flavin mononucleotide, no ligand.
[4] abbreviates: ligand present: flavin mononucleotide, designed as: ON switch for flavin mononucleotide.

On to “AUCAGCUCGUCAGGAUAUACGUCACUGCGUCACCAGUGUGGUAAGAUCACAUGAGGAUCACCCAUGUAGAAGGGACGAGCUGAU”, for which the “apparent Kd” value is 15.4 nM under setting [1] and 287 nM under setting [2].
Taken in the same sequence, the figures for “CUGUUAUAUGAAGGAUAUACUUAACAUGAGGAUCACCCAUGUGGUGUUGUGAGUGAGUGAGUUUAGUAGAAGGUCAAUUCUUUU” were 207 nM and 221 nM.
In the case of “GGGCCACAUGAGGAUCACCCAUGUAAACCCGUGCUCAGGGCACAGGAUAUGGGCCUGGAUUAGGCCCAGAAGGGUGGUCUGGCC”, the “apparent Kd” value stood at 29.4 nM under setting [3] and 10.6 nM under setting [4].
For “GUAAAUCAUGUAGGAUAUGCAUGGCGAAGCUACGCAGAAGGACAUGAGGAUCACCCAUGUCUGUCCGUCUGCGUACAGACGGAC”, the “apparent Kd” value is, setting by setting: under setting [1], 25.6 nM; under setting [2], 170 nM.
With “UUGGACGUCGUAGGAUAUGCAGGAUAUUCCUACAUGAGGAUCACCCAUGUUGACAUGGAAGAAGGACAGAAGGACGAUGUCCAU”, the “apparent Kd” value is, setting by setting: under setting [3], 11 nM; under setting [4], 5.38 nM.
Consider “AGUCGGCGAGGAUAUACAUGAGGAUCACCCAUGUGAUAUAGUGCACGCGUACGUGUACGUAGAAGGCGCUGACA”, for which the “apparent Kd” value under setting [1] was 13.3 nM and the “apparent Kd” value under setting [2] is 40.1 nM.
For “GCACGGUUGCUAGGAUAUCCUUGCGAUUAGCAAGGAGAAGGAGCACAUGAGGAUCACCCAUGUACCUCAAUAAUCCAUCCGUGC”, the “apparent Kd” value is, setting by setting: under setting [1], 14.8 nM; under setting [2], 14.2 nM.
“GUAGUGUAUGUAGGAUAUGUGAAGCAAAGCUUCACAGAAGGACAUGAGGAUCACCCAUGUAUUGCAGUCAGCAAUCUGACUGCU”: the “apparent Kd” value reads like this: under setting [1], 41 nM; under setting [2], 145 nM.
“UGGAACUAGGGAGGAUAUGGGAAGAUACAUGAGGAUCACCCAUGUUUAAGAAUGCCGAGAGGCAACUAGAAGGCCCUAGUACCU”: the “apparent Kd” value reads like this: under setting [3], 454 nM; under setting [4], 20.3 nM.
Take “UUUAUUUCGGCAGGAUAUACAUGUAUAUAUAUUUCUUCAUAUCUUAUUACAUGAGGAUCACCCAUGUAGAAGGGCCUUCUUCUC”: the “apparent Kd” value runs as follows: under setting [1], 65.6 nM; under setting [2], 80.5 nM.
Taken in the same sequence, the figures for “UAUAUAUAGUAAGGAUAUGUAAAUAUUUUAUAAACAGAAGGUACUGACAUGAGGAUCACCCAUGUUUUAGUGUGGGCAUGUAGA” were 79.2 nM and 139 nM.
Consider “GACUUGUCAGGAUAUCUUACAUUUGCAUCUUAGUUACCAUUGGAGAAGGGACAUGAGGAUCACCCAUGUUUGGU”, for which the “apparent Kd” value was 35.1 nM under setting [1] and 34.4 nM under setting [2].
Turning to “CCAUGGUGGGCAGGAUAUCGUCCAGCUUGCGGACGAGAAGGGCUCAAACAUGAGGAUCACCCAUGUGAAGAGCGGGUUGUCCAA”, the “apparent Kd” value reads like this: under setting [1], 24.6 nM; under setting [2], 146 nM.
Consider “GAGAAGUCAGGAUAUGCAUGGCGGGACUUGCGUCGUGGCGUGCAGAAGGGACAUGAGGAUCACCCAUGUGGAGU”, for which the “apparent Kd” value stood at 163 nM under setting [1] and 235 nM under setting [2].
Turning to “AUAAACGCAGGAUAUACAUGAGGAUCACCCAUGUCCGCGCUUGUUGCGGGCACCUGAUGUAGAAGGGCGGGCGC”, the “apparent Kd” value under setting [1] was 214 nM and the “apparent Kd” value under setting [2] turned out to be 184 nM.
With “AUGGUACAUGAGGAUCACCCAUGUCAGGAUAUCGGCUUUAACGUGAAAAGAGUGUUAGCGAGAAGGGACUGCUC”, the “apparent Kd” value under setting [1] amounted to 23.6 nM and the “apparent Kd” value under setting [2] came out at 28.7 nM.
Taken in the same sequence, the figures for “AGUCAUACAGGAUAUACAUGAGGAUCACCCAUGUAUAUCCAAAAUGGGUGAUCCUCAUGUAGAAGGGUAUGACA” were 10.3 nM and 10.5 nM.
“AGUAUGCACGCAGGAUAUACAUGAGGAUCACCCAUGUGGAACAGUGUAGUAUUAGUUGAUCCUCAGUAGAAGGGCGGUCGAAAU”: the “apparent Kd” value reads like this: under setting [1], 82.5 nM; under setting [2], 55.6 nM.
Taken in the same sequence, the figures for “CGAUAUGAUAGAGGAUAUGUAAUACAUGAGGAUCACCCAUGUUACAUGGGAAUUAUAAAUAAUUAACAGAAGGCUAUUCUAUCG” were 63.8 nM and 177 nM.
For “CACGAUGAUGUAGGAUAUAUACUGGAAUACAGUAUAGAAGGACAUGAGGAUCACCCAUGUUAAGUGCCUCCAAGUAACAUCGUG”, the “apparent Kd” value reads like this: under setting [1], 17.2 nM; under setting [2], 25.4 nM.
In the case of “CUAUGCCGAAUAGGAUAUUCGAUCAAAAGGAUAGAAGAAGGGUUACAUGAGGAUCACCCAUGUAUGCACAUGAGGAUCCCUUAG”, the “apparent Kd” value runs as follows: under setting [1], 279 nM; under setting [2], 316 nM.
As for “GUACAGUAGUGAGGAUAUACGAGAUCGAUAGAUCGGCGAUCCAAUAAUACAUGAGGAUCACCCAUGUAGAAGGCACUUCUGUAC”, the “apparent Kd” value by setting is: under setting [1], 7.69 nM; under setting [2], 113 nM.
“GGAUAGGACAGAGGAUAUACGUGCUAGAGAUACUAGCAAAAUUUCCUCACAUGAGGAUCACCCAUGUAGAAGGCAGUCCUAUCG”: the “apparent Kd” value is, setting by setting: under setting [1], 4.95 nM; under setting [2], 7.33 nM.
For “GGAGACCUCAUAGGAUAUGCUGGACUUUGUCCAGCAGAAGGGUGAAAACAUGAGGAUCACCCAUGUAUGGUCUCCAAAUUUAAU”, the “apparent Kd” value is, setting by setting: under setting [3], 992 nM; under setting [4], 327 nM.
“GCGCCAUUGCAAGGAUAUCCUACAGAGGGUGCAGGAGAAGGUGCAUUGGUGAGACUAUAGGACAUGAGGAUCACCCAUGUACCU”: the “apparent Kd” value reads like this: under setting [3], 14.8 nM; under setting [4], 17.9 nM.
Turning to “CCCUCACAUGAGGAUCACCCAUGUCAGGAUAUCUCACAUCGGCCUUAGGCCAAUGUCAAGAGAAGGGACGUAUC”, the “apparent Kd” value under setting [1] is 22.3 nM and the “apparent Kd” value under setting [2] worked out at 33.9 nM.
Take “UCCUUGGUACAGAAGGACCGAGCUCCGUAGCAGGUAGGAUAUGUACAUGAGGAUCACCCAUGUCAGCGGUAAUUACCAGUAUUC”: the “apparent Kd” value runs as follows: under setting [1], 40.2 nM; under setting [2], 29.1 nM.
With “GUACAGAUCACAGGAUAUCACGUCGUUUAGACGUGAGAAGGGUGAUCACACAUGAAUAUUAAUACAUGAGGAUCACCCAUGUAC”, the “apparent Kd” value is, setting by setting: under setting [3], 36 nM; under setting [4], 97.7 nM.
Regarding “AGCGGCGCAGACCACCGCAAAACCAGAAGGACAUGAGGAUCACCCAUGUAACAAAACAGGGCAAUGUAGGAUAUGGCAAACCCA”, the “apparent Kd” value under setting [1] is 11.1 nM and the “apparent Kd” value under setting [2] came to 12.6 nM.
For the sequence “CCGCAGUUAGGAUAUACAUGAGGAUCACCCAUGUGUCCAUCUGUAAUAAGACAGGAUAGUAGAAGGAACUGGCG”, the “apparent Kd” value was found to be 14.8 nM under setting [1] and 25.9 nM under setting [2].
With “GGUGAGUGAGGAUAUCCAGGUCCUGACAUGAGGAUCACCCAUGUAUACGUCACGUGCGGAGGAGAAGGCACAAUAA”, the “apparent Kd” value worked out at 91.1 nM under setting [1] and 297 nM under setting [2].
Take “GGUACUCAAAGAGUACUUGGUCGAACAUGAGGAUCACCCAUGUAGGAUAUGCAAAGCUAGAAGUAGCAGAAGGACAUGUGCAGC”: the “apparent Kd” value amounted to 14.4 nM under setting [1] and 22.1 nM under setting [2].
As for “AGUAAGAUGCAGAAGGUGUCAGCGAGAGCUACGACAUGAGGAUCACCCAUGUACUAGUGAGAGUACAAGGAUAUGCAUCUUACA”, the “apparent Kd” value was 76.3 nM under setting [3] and 8.54 nM under setting [4].
Taken in the same sequence, the figures for “AAUGUGUGUGGAGGAUAUAUAACAUGACAACAAACACAUACAUGAGGAUCACCCAUGUCCCAUGUAUAGAAGGCCAUAUAUAUA” were 662 nM and 618 nM.
For “AUAUCUUACCAAGGAUAUUUAAGAUUUGUGUAGACAUGAGGAUCACCCAUGUGGCCUUAGUCACGGGAGAAGGUGGUUUGAUAU”, in that order: 878 nM and 493 nM.
For “CAAUGUACCUAGGAUAUAACCUACGACAUUGGGUUAGAAGGAGGAACAUGAGGAUCACCCAUGUGACUUCGCAA”, the “apparent Kd” value under setting [1] amounted to 10 nM and the “apparent Kd” value under setting [2] was 11.9 nM.
Taken in the same sequence, the figures for “UUCAUGUGAGGAUAUGCGGCACCAGGCAAGCCUAGUGCUGAGCAGAAGGCACAUGAGGAUCACCCAUGUGCUCC” were 29.3 nM and 72.2 nM.
With “AUAAGCAUUUAUGUGUGCGUAGCACAGGAUAUGCUCCGCGCACAUGAGGAUCACCCAUGUUCGCAGCAGAAGGGUGCAUGCGUU”, the “apparent Kd” value worked out at 330 nM under setting [3] and 61.5 nM under setting [4].
Turning to “AUUGUAUGGGAAGGAUAUAGAAUAUUAUUUUAACAUGAGGAUCACCCAUGUAACCUUAUGUGUAGCUAGAAGGUCCGUUUAUUA”, the “apparent Kd” value worked out at 131 nM under setting [1] and 157 nM under setting [2].
For “ACAUGAGGAUCACCCAUGUACAGGGUUUAGUUUCAUUGUUUGAAGGAUAUACUUAGUUAGUUGUUGUAGAAGGUCAUAUUUUAU”, in that order: 203 nM and 265 nM.
With “CCUCAGUAAGGAUAUCAGCUUAUAGAGUUGGUAAUGAGAGCUGAGAAGGUACAUGAGGAUCACCCAUGUUAGUU”, the “apparent Kd” value is, setting by setting: under setting [1], 21.8 nM; under setting [2], 57.3 nM.
As to “UCAUUUACCACAGGAUAUAUUCAUAUACAGUUGUUUGGCUCUUACAUGUUAGUAGAAGGGUGCAACAUGAGGAUCACCCAUGUA”, the “apparent Kd” value reads like this: under setting [3], 298 nM; under setting [4], 163 nM.
With “GCUGCAUAGGCAGGAUAUGCAACAAUGAGAUGAAAAUACAUCUCAUUGACAUGAGGAUCACCCAUGUAGAAGGGCCUGUGCAGU”, the “apparent Kd” value under setting [1] was found to be 16.3 nM and the “apparent Kd” value under setting [2] worked out at 18.9 nM.
In the case of “UUUUGGCGGGCAGGAUAUACUAAGACAUGAGGAUCACCCAUGUACUUGCAAGAUGUCCGUGUCGAGUAGAAGGGCCAAGCUAUA”, the “apparent Kd” value amounted to 4.97 nM under setting [1] and 7.8 nM under setting [2].
In the case of “GUCAGCUCGUGAGGAUAUACAUGUGCUGGAGACAGCAUUAAAUUUUUCACAUGAGGAUCACCCAUGUAGAAGGCACGAGCUGAU”, the “apparent Kd” value runs as follows: under setting [1], 18.4 nM; under setting [2], 49.4 nM.
For “CUCUUGUGAGGAUAUCAGUAGUAAAAAAAUAAAAUUACUACUGAGAAGGCACAUGAGGAUCACCCAUGUGACUU”, the “apparent Kd” value was 26.2 nM under setting [1] and 30.5 nM under setting [2].
With “AAUUAUUUUUGAGGAUAUGGUGGUGAAACACCACCAGAAGGCGGAAUAAACAUGAGGAUCACCCAUGUGAGCCUGAUGCUUAUG”, the “apparent Kd” value is, setting by setting: under setting [1], 21.3 nM; under setting [2], 40.5 nM.
With “AAACACGGACAUGAGGAUCACCCAUGUGGCGAAAGCCUUGGGAGAAGGAUAAAUAUAUAAUAAAAUUAGGAUAUUCAUACCGUG”, the “apparent Kd” value reads like this: under setting [3], 306 nM; under setting [4], 104 nM.

Usually apparent Kd stands for the concentration giving half-maximal binding under the conditions of the assay.
